Changes are numbered by the printed parent chain.
Tests used:
Settings in all cases: stereoisomer not certain
OR4S2 (Homo sapiens) = target: T1, OR4S2 (Homo sapiens) (UniProt Q8NH73)
T1 sequence (whole entry): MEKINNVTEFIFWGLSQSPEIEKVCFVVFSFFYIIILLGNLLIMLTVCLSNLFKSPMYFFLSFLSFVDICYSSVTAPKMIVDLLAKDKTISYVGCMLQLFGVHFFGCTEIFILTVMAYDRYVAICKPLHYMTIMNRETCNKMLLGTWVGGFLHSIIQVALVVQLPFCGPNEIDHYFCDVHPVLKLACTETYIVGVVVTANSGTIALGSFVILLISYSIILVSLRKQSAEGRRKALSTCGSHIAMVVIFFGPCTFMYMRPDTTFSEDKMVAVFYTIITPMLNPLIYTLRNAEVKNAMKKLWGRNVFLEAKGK
Method in brief: (§1)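 Transient luciferase assays in mammalian cell lines were common, though methods varied by source. The values come from published papers and their supplementary material, with extra details from the original authors when needed. Responsive refers to a measured signal the original authors judged statistically different from baseline, and non-responsive (inactive) to the remainder.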

OR4X1 (Homo sapiens) = target: T2, OR4X1 (Homo sapiens) (UniProt Q8NH49)
T2 sequence (whole entry): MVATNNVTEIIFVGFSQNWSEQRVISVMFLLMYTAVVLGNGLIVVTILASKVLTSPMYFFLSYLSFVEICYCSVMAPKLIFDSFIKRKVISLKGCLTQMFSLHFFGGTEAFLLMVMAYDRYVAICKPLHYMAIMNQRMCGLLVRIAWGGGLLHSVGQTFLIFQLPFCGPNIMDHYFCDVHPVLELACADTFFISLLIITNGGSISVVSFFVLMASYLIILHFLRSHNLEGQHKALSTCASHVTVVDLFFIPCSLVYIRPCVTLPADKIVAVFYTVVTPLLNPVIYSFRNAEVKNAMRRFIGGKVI
Method in brief: as §1

OR4X2 (Homo sapiens) = target: T3, OR4X2 (Homo sapiens) (UniProt Q8NGF9)
T3 sequence (whole entry): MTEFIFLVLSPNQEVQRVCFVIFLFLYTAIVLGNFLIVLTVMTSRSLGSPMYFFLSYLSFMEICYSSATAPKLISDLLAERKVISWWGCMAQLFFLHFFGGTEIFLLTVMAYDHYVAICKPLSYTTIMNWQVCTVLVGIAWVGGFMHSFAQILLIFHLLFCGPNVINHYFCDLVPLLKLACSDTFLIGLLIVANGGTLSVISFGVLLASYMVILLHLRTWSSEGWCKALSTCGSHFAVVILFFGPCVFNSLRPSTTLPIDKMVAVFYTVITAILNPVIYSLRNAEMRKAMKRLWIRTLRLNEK
Method in brief: as §1

OR51A2 (Homo sapiens) = target: T4, OR51A2 (Homo sapiens) (UniProt Q8NGJ7)
T4 sequence (whole entry): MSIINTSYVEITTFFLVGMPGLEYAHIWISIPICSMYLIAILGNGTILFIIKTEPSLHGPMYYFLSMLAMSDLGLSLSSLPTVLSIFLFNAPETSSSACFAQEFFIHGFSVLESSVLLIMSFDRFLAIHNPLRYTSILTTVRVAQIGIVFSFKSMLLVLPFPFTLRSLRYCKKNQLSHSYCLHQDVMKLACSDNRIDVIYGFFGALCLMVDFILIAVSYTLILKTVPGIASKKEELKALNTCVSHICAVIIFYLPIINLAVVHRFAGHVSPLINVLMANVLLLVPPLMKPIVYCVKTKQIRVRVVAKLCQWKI
Method in brief: as §1

OR51A4 (Homo sapiens) = target: T5, OR51A4 (Homo sapiens) (UniProt Q8NGJ6)
T5 sequence (whole entry): T4 sequence (whole entry) with G59E, T94I, S97N, S167N, P227L, E235Q, G267R, M288T, K289N, W311R
Method in brief: as §1

OR51A7 (Homo sapiens) = target: T6, OR51A7 (Homo sapiens) (UniProt Q8NH64)
T6 sequence (whole entry): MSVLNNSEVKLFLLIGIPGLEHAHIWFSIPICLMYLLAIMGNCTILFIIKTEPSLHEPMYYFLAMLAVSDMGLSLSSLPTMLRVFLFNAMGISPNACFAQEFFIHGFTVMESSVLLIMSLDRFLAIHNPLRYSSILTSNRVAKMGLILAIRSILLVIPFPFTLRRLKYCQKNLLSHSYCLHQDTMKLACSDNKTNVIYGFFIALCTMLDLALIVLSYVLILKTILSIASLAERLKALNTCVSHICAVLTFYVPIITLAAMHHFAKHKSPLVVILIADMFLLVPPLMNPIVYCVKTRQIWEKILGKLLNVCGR
Method in brief: as §1

OR51B2 (Homo sapiens) = target: T7, OR51B2 (Homo sapiens) (UniProt Q9Y5P1)
T7 sequence (whole entry): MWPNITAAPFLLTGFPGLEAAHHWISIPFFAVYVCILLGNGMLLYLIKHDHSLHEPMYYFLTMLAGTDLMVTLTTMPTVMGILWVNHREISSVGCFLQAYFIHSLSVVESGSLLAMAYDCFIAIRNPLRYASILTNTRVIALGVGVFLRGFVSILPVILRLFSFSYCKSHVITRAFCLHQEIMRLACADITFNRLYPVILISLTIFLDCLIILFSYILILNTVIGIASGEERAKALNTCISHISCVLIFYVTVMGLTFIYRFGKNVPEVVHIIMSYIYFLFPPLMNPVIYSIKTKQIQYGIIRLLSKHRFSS
Method in brief: as §1

OR51B4 (Homo sapiens) = target: T8, OR51B4 (Homo sapiens) (UniProt Q9Y5P0)
T8 sequence (whole entry): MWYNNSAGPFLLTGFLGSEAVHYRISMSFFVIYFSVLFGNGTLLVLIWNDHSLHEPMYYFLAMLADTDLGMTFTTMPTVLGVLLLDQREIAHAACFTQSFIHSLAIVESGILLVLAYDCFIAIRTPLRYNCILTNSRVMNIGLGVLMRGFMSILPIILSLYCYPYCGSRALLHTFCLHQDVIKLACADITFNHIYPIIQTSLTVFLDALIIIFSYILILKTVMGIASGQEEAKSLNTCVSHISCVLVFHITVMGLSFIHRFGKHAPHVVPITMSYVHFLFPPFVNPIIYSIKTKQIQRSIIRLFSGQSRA
Method in brief: as §1

OR51B5 (Homo sapiens) = target: T9, OR51B5 (Homo sapiens) (UniProt Q9H339)
T9 sequence (whole entry): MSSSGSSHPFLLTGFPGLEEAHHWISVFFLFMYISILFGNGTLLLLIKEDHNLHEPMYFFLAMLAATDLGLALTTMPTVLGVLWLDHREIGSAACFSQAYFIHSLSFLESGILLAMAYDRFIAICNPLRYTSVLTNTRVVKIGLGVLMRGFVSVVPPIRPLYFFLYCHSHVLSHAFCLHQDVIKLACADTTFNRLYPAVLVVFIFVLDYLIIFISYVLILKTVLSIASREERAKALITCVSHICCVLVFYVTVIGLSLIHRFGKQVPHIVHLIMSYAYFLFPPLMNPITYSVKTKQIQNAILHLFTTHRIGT
Method in brief: as §1

OR51B6 (Homo sapiens) = target: T10, OR51B6 (Homo sapiens) (UniProt Q9H340)
T10 sequence (whole entry): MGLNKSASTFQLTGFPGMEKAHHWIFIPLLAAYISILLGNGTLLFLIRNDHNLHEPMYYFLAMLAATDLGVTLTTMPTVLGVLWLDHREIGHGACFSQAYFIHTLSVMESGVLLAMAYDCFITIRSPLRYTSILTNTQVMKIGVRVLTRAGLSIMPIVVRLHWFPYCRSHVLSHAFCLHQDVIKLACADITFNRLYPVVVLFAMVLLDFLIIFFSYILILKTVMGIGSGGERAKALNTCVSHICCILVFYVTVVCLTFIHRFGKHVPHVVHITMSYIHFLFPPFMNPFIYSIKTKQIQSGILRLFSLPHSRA
Method in brief: as §1

OR51D1 (Homo sapiens) = target: T11, OR51D1 (Homo sapiens) (UniProt Q8NGF3)
T11 sequence (whole entry): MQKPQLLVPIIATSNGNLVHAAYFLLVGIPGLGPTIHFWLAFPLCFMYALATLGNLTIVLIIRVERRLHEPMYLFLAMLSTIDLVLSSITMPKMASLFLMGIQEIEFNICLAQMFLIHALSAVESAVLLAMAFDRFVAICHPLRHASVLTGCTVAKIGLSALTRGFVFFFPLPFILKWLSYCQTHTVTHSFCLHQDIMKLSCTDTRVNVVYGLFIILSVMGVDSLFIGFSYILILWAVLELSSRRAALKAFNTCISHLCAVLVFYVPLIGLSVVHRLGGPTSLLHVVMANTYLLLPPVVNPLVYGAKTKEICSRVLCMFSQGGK
Method in brief: as §1

OR51E1 (Homo sapiens) = target: T12, OR51E1 (Homo sapiens) (UniProt Q8TCB6)
T12 sequence (whole entry): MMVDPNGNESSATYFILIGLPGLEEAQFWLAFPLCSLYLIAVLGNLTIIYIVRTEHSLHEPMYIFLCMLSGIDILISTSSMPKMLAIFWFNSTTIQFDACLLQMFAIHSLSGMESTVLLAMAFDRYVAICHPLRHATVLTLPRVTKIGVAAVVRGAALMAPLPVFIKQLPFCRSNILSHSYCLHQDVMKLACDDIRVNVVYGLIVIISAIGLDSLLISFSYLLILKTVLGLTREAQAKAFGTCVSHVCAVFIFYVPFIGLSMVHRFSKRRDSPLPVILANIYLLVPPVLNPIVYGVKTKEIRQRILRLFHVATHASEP
Method in brief: as §1

OR51E2 (Homo sapiens) = target: T13, OR51E2 (Homo sapiens) (UniProt Q9H255)
T13 sequence (whole entry): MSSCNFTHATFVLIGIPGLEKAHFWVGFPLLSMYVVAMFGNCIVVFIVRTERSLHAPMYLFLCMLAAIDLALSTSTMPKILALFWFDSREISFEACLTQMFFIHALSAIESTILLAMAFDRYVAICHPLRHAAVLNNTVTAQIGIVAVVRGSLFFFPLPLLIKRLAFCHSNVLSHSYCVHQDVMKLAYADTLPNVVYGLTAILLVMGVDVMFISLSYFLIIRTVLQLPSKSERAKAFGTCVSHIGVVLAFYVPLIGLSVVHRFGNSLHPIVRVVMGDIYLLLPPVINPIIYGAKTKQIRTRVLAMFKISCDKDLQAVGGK
Method in brief: as §1

OR51F2 (Homo sapiens) = target: T14, OR51F2 (Homo sapiens) (UniProt Q8NH61)
T14 sequence (whole entry): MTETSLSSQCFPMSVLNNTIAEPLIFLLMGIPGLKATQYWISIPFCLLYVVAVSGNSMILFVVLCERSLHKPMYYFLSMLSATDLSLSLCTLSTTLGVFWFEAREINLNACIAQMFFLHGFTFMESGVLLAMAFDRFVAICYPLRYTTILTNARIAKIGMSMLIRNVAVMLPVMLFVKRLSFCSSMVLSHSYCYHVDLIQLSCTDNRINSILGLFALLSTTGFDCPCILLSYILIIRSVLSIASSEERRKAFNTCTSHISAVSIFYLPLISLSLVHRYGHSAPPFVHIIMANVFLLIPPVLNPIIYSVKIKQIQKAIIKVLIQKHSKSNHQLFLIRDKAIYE
Method in brief: as §1

OR51G1 (Homo sapiens) = target: T15, OR51G1 (Homo sapiens) (UniProt Q8NGK1)
T15 sequence (whole entry): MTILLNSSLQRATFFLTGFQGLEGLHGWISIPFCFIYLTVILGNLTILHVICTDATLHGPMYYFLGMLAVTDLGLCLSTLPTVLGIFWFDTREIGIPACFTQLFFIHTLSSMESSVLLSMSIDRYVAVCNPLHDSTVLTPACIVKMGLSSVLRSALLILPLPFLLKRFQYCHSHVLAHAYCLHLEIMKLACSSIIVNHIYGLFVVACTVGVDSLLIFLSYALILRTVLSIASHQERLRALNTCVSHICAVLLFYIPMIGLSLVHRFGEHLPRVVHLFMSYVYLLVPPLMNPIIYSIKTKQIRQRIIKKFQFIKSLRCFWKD
Method in brief: as §1

OR51G2 (Homo sapiens) = target: T16, OR51G2 (Homo sapiens) (UniProt Q8NGK0)
T16 sequence (whole entry): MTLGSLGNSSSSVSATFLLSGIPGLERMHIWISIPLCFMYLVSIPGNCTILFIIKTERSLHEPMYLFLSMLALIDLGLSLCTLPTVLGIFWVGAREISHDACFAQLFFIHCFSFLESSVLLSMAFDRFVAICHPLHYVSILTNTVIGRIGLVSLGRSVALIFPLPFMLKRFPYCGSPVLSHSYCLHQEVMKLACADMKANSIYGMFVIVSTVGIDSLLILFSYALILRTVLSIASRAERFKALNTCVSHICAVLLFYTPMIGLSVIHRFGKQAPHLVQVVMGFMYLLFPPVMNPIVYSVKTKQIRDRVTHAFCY
Method in brief: as §1

OR51I1 (Homo sapiens) = target: T17, OR51I1 (Homo sapiens) (UniProt Q9H343)
T17 sequence (whole entry): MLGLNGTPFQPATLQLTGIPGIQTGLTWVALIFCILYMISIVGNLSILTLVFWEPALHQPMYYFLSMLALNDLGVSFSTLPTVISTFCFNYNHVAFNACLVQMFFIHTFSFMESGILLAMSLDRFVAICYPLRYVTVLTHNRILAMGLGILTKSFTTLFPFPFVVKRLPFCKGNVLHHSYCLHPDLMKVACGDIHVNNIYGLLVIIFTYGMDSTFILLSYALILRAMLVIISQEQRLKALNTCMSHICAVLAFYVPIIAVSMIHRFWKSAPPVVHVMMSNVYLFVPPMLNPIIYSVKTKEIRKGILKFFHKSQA
Method in brief: as §1

OR51F1 (Homo sapiens) = target: T18, OR51F1 (Homo sapiens) (UniProt A6NGY5)
T18 sequence (whole entry): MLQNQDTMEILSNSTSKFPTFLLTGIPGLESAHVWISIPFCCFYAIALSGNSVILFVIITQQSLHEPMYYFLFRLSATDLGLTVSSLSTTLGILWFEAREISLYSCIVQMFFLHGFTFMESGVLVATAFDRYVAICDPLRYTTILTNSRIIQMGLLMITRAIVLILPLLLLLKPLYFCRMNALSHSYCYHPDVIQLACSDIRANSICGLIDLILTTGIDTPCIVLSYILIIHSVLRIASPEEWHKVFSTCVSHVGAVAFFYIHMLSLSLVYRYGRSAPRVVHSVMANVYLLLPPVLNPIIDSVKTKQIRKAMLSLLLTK
Method in brief: as §1

OR51H1 (Homo sapiens) = OR51H1 (Homo sapiens) (UniProt Q8NH63)
Method in brief: as §1

Measured: odorant receptor agonist call;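 also: active if original authors judged signal statistically different from baseline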

OR51H1 (Homo sapiens), sequence (Q8NH63 whole entry): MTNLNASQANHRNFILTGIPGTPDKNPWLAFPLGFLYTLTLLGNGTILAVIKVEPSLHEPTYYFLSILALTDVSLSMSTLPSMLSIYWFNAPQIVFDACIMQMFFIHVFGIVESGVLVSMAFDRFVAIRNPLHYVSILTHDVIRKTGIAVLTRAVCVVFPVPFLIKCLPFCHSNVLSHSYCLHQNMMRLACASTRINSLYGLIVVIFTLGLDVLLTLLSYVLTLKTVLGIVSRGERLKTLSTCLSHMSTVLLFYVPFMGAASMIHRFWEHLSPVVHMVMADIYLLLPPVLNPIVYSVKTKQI

CCC1OC(=O)C(O)=C1C (stereo not given)
not listed: OR51F1 (Homo sapiens) | OR51H1 (Homo sapiens)
inactive: all other assays above

CC1CCCCCCCCCCCCC(=O)C1 (stereo not given)
not listed: OR51E1 (Homo sapiens)
inactive: all other assays above
